Results pooled from the literature.
gag-pol reverse transcriptase: Gag-Pol polyprotein, reverse transcriptase (gag-pol, Human immunodeficiency virus 1, UniProt P03366)
gyrA: DNA gyrase subunit A (gyrA, Escherichia coli K-12, UniProt P0AES4)
OPRD1: Delta-type opioid receptor (OPRD1, Homo sapiens, UniProt P41143)

Structure (SMILES) | target | test | quantity | result
Cc1cc(C)cc(S(=O)(=O)c2c(C(=O)NCCNS(=O)(=O)c3ccc(F)cc3)[nH]c3ccc(Cl)cc23)c1 | gag-pol reverse transcriptase | enzyme activity, inhibitor, ELISA | IC50 | 66 nM
CC(C)Oc1c(NC(=O)c2ccc(NC(=O)[C@H](CC(N)=O)NC(=O)c3ccc(-c4nn[nH]c4-c4ccc(C#N)cc4)cc3)cc2)ccc(C(=O)Nc2ccc(C(=O)O)cc2)c1O | gyrA | enzyme activity, inhibitor | IC50 | > 50000 nM
CC1=C(/C=C/C2=CCC[C@]3(C)[C@@H]([C@H](C)CCCC(C)(C)O)CC[C@@H]23)C[C@@H](O)CC1 | Oxysterols receptor LXR-alpha (NR1H3, Homo sapiens, UniProt Q13133) | coactivator recruitment, agonist, TR-FRET | EC50 | 10 to 100 nM
CC(C)Oc1c(NC(=O)c2ccc(NC(=O)[C@H](CC(N)=O)NC(=O)c3ccc(NC(=O)Cc4ccc(C#N)cc4)cc3)cc2)ccc(C(=O)Nc2ccc(C(=O)O)cc2)c1O | gyrA | enzyme activity, inhibitor | IC50 | 16300 nM
Cc1cnc(-c2ccc(-c3ccc(NC(=O)Nc4c(F)cc(F)cc4F)cc3F)c3c2C(=O)NC3)[nH]1 | STE20-like serine/threonine-protein kinase (SLK, Homo sapiens, UniProt Q9H2G2) | binding, competition with immobilised ligand | Kd | 0.3 nM
CNC(=O)[C@@]12C[C@@H]1[C@@H](n1cnc3c(NC)cc(C#Cc4ccc(Cl)s4)nc31)[C@H](O)[C@@H]2O | OPRD1 | ligand displacement, radioligand | Ki | > 10000 nM
N#Cc1ccc(COc2cccc(C3CCN(Cc4nc5ccc(C(=O)O)cc5n4C[C@@H]4CCO4)CC3)n2)c(F)c1 | Gastric inhibitory polypeptide receptor (GIPR, Homo sapiens, UniProt P48546) | cAMP, agonist | EC50 | > 10000 nM
Cc1cc(C)cc(S(=O)(=O)c2c(C(=O)NCCCCCNS(=O)(=O)c3ccc([N+](=O)[O-])cc3)[nH]c3ccc(Cl)cc23)c1 | gag-pol reverse transcriptase | enzyme activity, inhibitor, ELISA | IC50 | 160 nM
CNc1nc(C#Cc2ccc(Cl)s2)nc2c1ncn2[C@H]1[C@H](O)[C@H](O)[C@]2(C(=O)OC(C)C)C[C@H]12 | OPRD1 | ligand displacement, radioligand | Ki | > 10000 nM
CO[C@@H](C(N)=O)[C@H](NC(=O)c1ccc(NC(=O)c2ccc(C#N)cc2)cc1)C(=O)Nc1ccc(C(=O)Nc2ccc(C(=O)Nc3ccc(C(=O)O)cc3)c(O)c2OC(C)C)cc1 | gyrA | enzyme activity, inhibitor | IC50 | 400 nM
CNC(=O)[C@@]12C[C@@H]1[C@@H](n1cnc3c(NC)nc(C#Cc4ccc(Br)s4)nc31)[C@H](O)[C@@H]2O | OPRD1 | ligand displacement, radioligand | Ki | > 10000 nM
CC(C)COc1c(NC(=O)c2ccc(NC(=O)[C@H](CC(N)=O)NC(=O)c3ccc(NC(=O)c4ccc([N+](=O)[O-])cc4)cc3)cc2)ccc(C(=O)Nc2ccc(C(=O)O)cc2)c1O | gyrA | enzyme activity, inhibitor | IC50 | 900 nM
CCn1c(-c2nc3cc(C(=O)N4CCC[C@@H](N)C4)cc(OC)c3n2C)cc2cccnc21 | 5-hydroxytryptamine receptor 3A (HTR3A, Homo sapiens, UniProt P46098) | calcium signal, agonist | EC50 | > 50100 nM
CNc1nc(C#Cc2ccccc2)nc2c1ncn2[C@H]1[C@H](O)[C@H](O)[C@@H]2C[C@@H]21 | OPRD1 | ligand displacement, radioligand | Ki | > 10000 nM
Cc1cc(C)cc(S(=O)(=O)c2c(C(=O)NCCCNS(=O)(=O)c3ccc(C#N)cc3)[nH]c3ccc(Cl)cc23)c1 | gag-pol reverse transcriptase | enzyme activity, inhibitor, ELISA | IC50 | 100 nM
CNc1nc(C#Cc2ccc(Cl)s2)nc2c1ncn2[C@H]1[C@H](O)[C@H](O)[C@]2(C(=O)NCCN)C[C@H]12 | OPRD1 | ligand displacement, radioligand | Ki | > 10000 nM
Cc1cc(C)cc(S(=O)(=O)c2c(C(=O)NCCCCNS(=O)(=O)c3ccc(C#N)cc3)[nH]c3ccc(Cl)cc23)c1 | gag-pol reverse transcriptase | enzyme activity, inhibitor, ELISA | IC50 | 120 nM
CC(C)Oc1c(NC(=O)c2ccc(NC(=O)[C@H](CC(N)=O)NC(=O)c3ccc(NC(=O)c4ccc(C#N)s4)cc3)cc2)ccc(C(=O)Nc2ccc(C(=O)O)cc2)c1O | gyrA | enzyme activity, inhibitor | IC50 | 500 nM
CNc1nc(C#Cc2ccc(Br)s2)nc2c1ncn2[C@H]1[C@H](O)[C@H](O)[C@]2(C(=O)OC)C[C@H]12 | OPRD1 | ligand displacement, radioligand | Ki | > 10000 nM
Cc1cc(C)cc(S(=O)(=O)c2c(C(=O)NCCCCNS(=O)(=O)c3ccc(Br)cc3)[nH]c3ccc(Cl)cc23)c1 | gag-pol reverse transcriptase | enzyme activity, inhibitor, ELISA | IC50 | 150 nM
N#Cc1ccc(Nc2nc(N)cc(Oc3ccc(-c4cccc(C#N)c4)cc3F)n2)cc1 | gag-pol reverse transcriptase | enzyme activity, inhibitor | IC50 | 340 nM
Cc1cc(C)cc(S(=O)(=O)c2c(C(=O)NCCCCNS(=O)(=O)c3ccc(Cl)cc3)[nH]c3ccc(Cl)cc23)c1 | gag-pol reverse transcriptase | enzyme activity, inhibitor, ELISA | IC50 | 94 nM
O[C@@H]1[C@H](O)[C@@H]2C[C@@H]2[C@H]1n1cnc2c(NCc3cccc(Cl)c3)ncnc21 | OPRD1 | ligand displacement, radioligand | Ki | > 10000 nM
Cc1cc(C)cc(S(=O)(=O)c2c(C(=O)NCCCNS(=O)(=O)c3ccc([N+](=O)[O-])cc3)[nH]c3ccc(Cl)cc23)c1 | gag-pol reverse transcriptase | enzyme activity, inhibitor, ELISA | IC50 | 120 nM
N#Cc1ccc(Nc2nc(N)cc(Oc3c(F)cc(-c4ccc(C#N)c(F)c4)cc3F)n2)cc1 | gag-pol reverse transcriptase | enzyme activity, inhibitor | IC50 | 40 nM
